Test results: ChEMBL document CHEMBL1221389, “Fluorescent schweinfurthin B and F analogs with anti-proliferative activity” (2010)
Calls of active or inactive are those of the source. No cut-off for these calls is given here.

Legend:
SF-295 [1] = assay: Cytotoxicity against human SF295 cells after 44 hrs by MTT assay; assay type: functional; settings: SF-295, 44 h, read-out: ED50 (the source's name)
Procedure, shortened: (§1)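 Exposure to compound lasted 44 h. SF-295 cells were kept in RPMI 1640 and A549 cells in F-12, each with 10% FBS, antibiotics and L-glutamine, at 37 °C and 5% CO2. Medium was then replaced with MTT-containing medium (phenol red-free RPMI for SF-295, F-12 for A549) up to 48 h total. Cells were solubilized overnight at room temperature in HCl/Triton X-100/isopropanol stop solution, and absorbance was read at 540 and 650 nm. ED50 was derived from the dose-response.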

A549 = assay: Cytotoxicity against human A549 cells after 44 hrs by MTT assay; assay type: functional; settings: A549, 44 h, read-out: ED50 (the source's name); procedure, shortened: as §1
SF-295 [2] = assay: Cellular uptake in human SF295 cells assessed as perinuclear localization at 500 nM after 24 hrs by fluorescence microscopy; assay type: functional, cell-based
Procedure, shortened: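 SF-295 glioma cells, from NCI, grown in RPMI 1640 with 10% FBS, amphotericin B, penicillin/streptomycin and L-glutamine at 37 °C, 5% CO2. Plated on coverslips and exposed to compound at 500 nM for 24 h at about 45% confluency. Then washed three times in PBS, fixed in 4% formaldehyde for 15 min, nuclei stained with DAPI, and compound fluorescence imaged.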

SMILES	EC50 (SF-295 [1]) [nM]	EC50 (A549) [nM]	Activity (SF-295 [2])
COc1ccc(/C=C/c2cc(O)c(/C=C/c3ccc(N)cc3)c(OC)c2)cc1OC	> 1000	> 10000	
COc1cc(/C=C/c2cc3c(c(OC)c2)O[C@]2(C)C[C@@H](O)[C@@H](O)C(C)(C)[C@H]2C3)cc(O)c1/C=C/c1ccc([N+](=O)[O-])cc1	40	700	
COc1cc(/C=C/c2cc3c(c(OC)c2)O[C@]2(C)C[C@@H](O)[C@@H](O)C(C)(C)[C@H]2C3)cc(O)c1/C=C/c1ccc(N)cc1	20	3200	
COc1ccc(/C=C/c2cc(O)c(/C=C/c3ccc([N+](=O)[O-])cc3)c(OC)c2)cc1OC	> 1000	> 10000	
COc1cc(/C=C/c2cc(O)c(/C=C/c3ccc([N+](=O)[O-])cc3)c(O)c2)cc2c1O[C@]1(C)CC[C@@H](O)C(C)(C)[C@H]1C2	50	800	
COc1cc(/C=C/c2cc3c(c(OC)c2)O[C@]2(C)CC[C@@H](O)C(C)(C)[C@H]2C3)cc(O)c1/C=C/c1ccc([N+](=O)[O-])cc1	100	2700	Active
COc1cc(/C=C/c2cc3c(c(OC)c2)O[C@]2(C)CC[C@@H](O)C(C)(C)[C@H]2C3)cc(O)c1/C=C/c1ccc(N)cc1	400	3000	
